# According to ChEMBL document CHEMBL4251667, “Ribemansides A and B, TRPC6 Inhibitors from Ribes manshuricum That Suppress TGF-β1-Induced Fibrogenesis in HK-2 Cells” (J Nat Prod, 2018):
# The source made the active and inactive calls. The rule behind the calls is not given here.
# How the values were obtained:
# HK-2 [1] = assay: Effect on basal alpha-SMA expression in human HK2 cells at 1 uM after 36 hrs by Western blot analysis; assay type: ADME, cell-based; details: hk-2, 36 h
# HK-2 [2] = assay: Inhibition of TGFbeta1-induced epithelial-mesenchymal transition in human HK2 cells assessed as reduction in alpha-SMA expression measured after 36 hrs by Western blot analysis; assay type: functional, cell-based
# HK-2 [3] = assay: Inhibition of TGFbeta1-induced epithelial-mesenchymal transition in human HK2 cells assessed as reduction in fibronectin release measured after 36 hrs by ELISA; assay type: functional, cell-based
# HK-2 [4] = assay: Effect on morphological changes in human HK2 cells at 1 uM measured after 36 hrs; assay type: ADME, cell-based; details: hk-2, 36 h
# HK-2 [5] = assay: Inhibition of TGFbeta1-induced epithelial-mesenchymal transition in human HK2 cells assessed as reversal of spindle-like morphology measured after 36 hrs; assay type: functional, cell-based
# Summary of the method: (§1)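 HK-2 cells kept in RPMI 1640 with 2 mg/mL NaHCO3, 10% FBS and 10 mM HEPES, then seeded at 6000 (96-well) or 40 000 (12-well) cells/well. Treated in serum-free medium with TGF-β1 (5 ng/mL), with or without test agent, for 36 h. Morphology scored as cell length/width ratio (n = 40). Run twice, each in duplicate.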
# HK-2 [6] = assay: Inhibition of TGFbeta1-induced epithelial-mesenchymal transition in human HK2 cells assessed as reduction in alpha-SMA expression at 30 uM measured after 36 hrs by Western blot analysis; assay type: functional, cell-based
# HK-2 [7] = assay: Inhibition of TGFbeta1-induced epithelial-mesenchymal transition in human HK2 cells assessed as reduction in fibronectin release at 30 uM measured after 36 hrs by ELISA; assay type: functional, cell-based
# HK-2 [8] = assay: Inhibition of TGFbeta1-induced epithelial-mesenchymal transition in human HK2 cells assessed as reversal of spindle-like morphology at 30 uM measured after 36 hrs; assay type: functional, cell-based; summary of the method: as §1
# [9] = molecular target: T1, Short transient receptor potential channel 6 (Mus musculus, UniProt Q61143); assay: Inhibition of mouse TRPC6 expressed in HEK293 cells assessed as reduction in M085-induced intracellular calcium flux pretreated for 5 mins followed by M085 addition measured after 300 secs by Fluo-8AM dye based FLIPR assay; assay type: cell-based
# T1 sequence (Q61143 whole entry): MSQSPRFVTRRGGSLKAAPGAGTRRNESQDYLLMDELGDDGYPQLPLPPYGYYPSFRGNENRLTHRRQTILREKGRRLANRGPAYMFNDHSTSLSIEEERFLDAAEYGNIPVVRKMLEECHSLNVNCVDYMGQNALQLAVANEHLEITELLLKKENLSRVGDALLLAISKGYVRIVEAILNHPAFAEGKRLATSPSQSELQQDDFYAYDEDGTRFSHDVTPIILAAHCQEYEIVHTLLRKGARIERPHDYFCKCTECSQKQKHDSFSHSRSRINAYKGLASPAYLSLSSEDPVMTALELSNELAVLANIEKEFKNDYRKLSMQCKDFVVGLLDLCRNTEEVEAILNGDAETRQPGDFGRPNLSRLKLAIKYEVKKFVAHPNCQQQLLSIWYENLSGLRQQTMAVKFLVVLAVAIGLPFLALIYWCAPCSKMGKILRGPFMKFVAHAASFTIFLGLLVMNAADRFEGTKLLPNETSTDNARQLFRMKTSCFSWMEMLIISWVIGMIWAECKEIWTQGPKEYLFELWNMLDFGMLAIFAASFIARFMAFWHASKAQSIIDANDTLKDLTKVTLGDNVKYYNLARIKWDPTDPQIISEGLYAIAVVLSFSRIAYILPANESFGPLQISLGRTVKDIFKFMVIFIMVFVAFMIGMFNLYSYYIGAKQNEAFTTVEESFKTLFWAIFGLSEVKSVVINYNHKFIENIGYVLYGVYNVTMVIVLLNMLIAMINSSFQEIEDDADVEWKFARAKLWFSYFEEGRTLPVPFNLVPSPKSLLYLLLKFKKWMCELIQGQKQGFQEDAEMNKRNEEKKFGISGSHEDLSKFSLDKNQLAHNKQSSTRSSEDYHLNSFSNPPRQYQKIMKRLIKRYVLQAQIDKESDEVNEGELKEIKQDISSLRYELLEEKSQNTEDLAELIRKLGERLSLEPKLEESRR
# Summary of the method: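 HEK-293 cells stably expressing mouse TRPC6, on poly-D-lysine plates (~20 000 cells/well), cultured 6 h. Loaded with 4 μM Fluo-8/AM for 45 min, washed. FLIPR read: baseline 30 s, then compound or vehicle 5 min, then M085 (1 μM). Signal expressed as F/F0; AUC over 300 s after M085 used for concentration–response. Twice, each in triplicate.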
Compound,Activity (HK-2 [1]),inhibition (HK-2 [2]),inhibition (HK-2 [3]),Activity (HK-2 [4]),inhibition (HK-2 [5]),inhibition (HK-2 [6]),inhibition (HK-2 [7]),inhibition (HK-2 [8]),IC50 [9] [µM]
Cl.Cl.N#Cc1ccc(O[C@@H]2c3ccccc3C[C@H]2N2CCC[C@@H](N)C2)c(Cl)c1,Non-Toxic,Dose-dependent effect,Dose-dependent effect,Non-Toxic,Dose-dependent effect,–,–,–,–
N#C/C(=C\CO)CO[C@@H]1O[C@H](COC(=O)c2ccc(O)cc2)[C@@H](O)[C@H](O)[C@H]1O,–,–,–,–,–,Active,Active,Active,24.5
COc1cc(C(=O)OC[C@H]2O[C@@H](OC/C(C#N)=C/CO)[C@H](O)[C@@H](O)[C@@H]2O)ccc1O,–,–,–,–,–,Active,Active,Active,25.6
